{"source": "paper PMC11564280", "about": "(Clinical Drug Investigation, 2024)", "key": {"[1]": {"assay": "Safety and tolerability, Japanese and Chinese participants together", "assay_type": "in vivo, human", "outline": "(§1)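 Safety assessed at every visit in all randomized participants given ≥1 dose of drug or placebo (oral suspension once daily for 10 days, 3:1 randomization). Covered AE and SAE incidence and severity, vital signs, ECGs, laboratory tests and skin rash. Participants resided on site from day −1 to day 12, with visits on days 14, 16, 20 and 24. Rash graded by CTCAE; relatedness judged by the investigator.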"}, "[2]": {"assay_type": "in vivo, human", "outline": "(§2)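 Healthy males aged 18–50 y, randomized 3:1 to active or placebo (single-blind). Oral suspension given once daily each morning after a ≥10 h fast for 10 days: Japanese cohorts 2.5, 5 or 10 mg, Chinese cohort 5 mg. K2EDTA blood drawn pre-dose and 0.25–12 h post-dose on days 1 and 10, plus 24–336 h. Urine pooled 0–3, 3–6, 6–9, 9–12 and 12–24 h on day 10. Plasma spun 1500g, 4 °C, 10 min; samples stored at −50 to −90 °C.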"}, "[3]": {"assay": "Safety and tolerability in healthy Japanese volunteers", "assay_type": "in vivo, human", "conditions": "for Any AE / Any AE leading to discontinuation / Any SAE / Any possibly related AE / Death / Maculopapular rash: Japanese", "outline": "as §1"}, "[4]": {"conditions": "human plasma; cited from earlier work"}, "[5]": {"conditions": "cited from earlier work; for mean CL/F on the last study day: mainly white and Black/African American participants"}, "[6]": {"conditions": "SAD study 5–405 mg; cited from earlier work"}, "[7]": {"assay_type": "in vivo, human", "conditions": "for Ae(0–last), cumulative amount excreted in urine / fe(0–last), fraction of dose excreted unchanged in urine: day 10; for Vd/F / half-life / CL renal: human, po; for Vd/F / half-life: plasma; for Ae(0–last), cumulative amount excreted in urine / fe(0–last), fraction of dose excreted unchanged in urine / CL renal: urine", "outline": "as §2"}, "[8]": {"assay": "Safety and tolerability in healthy Chinese volunteers", "assay_type": "in vivo, human", "conditions": "5 mg once daily for 10 days, n = 6", "outline": "as §1"}, "[9]": {"assay": "Pharmacokinetics, Japanese and Chinese participants together or compared", "assay_type": "in vivo, human", "outline": "as §2"}, "[10]": {"assay": "Stability of frozen plasma and urine pharmacokinetic samples", "set-up": "species or system human", "conditions": "stored frozen at − 50 to − 90 °C"}, "[11]": {"conditions": "Chinese, 5 mg oral once daily, day 10, n = 5, urine"}, "[12]": {"conditions": "2.5 mg once daily for 10 days, n = 6"}, "[13]": {"conditions": "5 mg once daily for 10 days, n = 6"}, "[14]": {"conditions": "10 mg once daily for 10 days, n = 6"}, "[15]": {"conditions": "total mitiperstat 2.5, 5 or 10 mg, n = 18"}, "[16]": {"conditions": "Japanese, 2.5 mg oral once daily, n = 6"}, "[17]": {"conditions": "Japanese, 5 mg oral once daily, n = 5"}, "[18]": {"conditions": "Japanese, 10 mg oral once daily, n = 3"}}, "note": "Entries after “also recorded” stand apart in the source; their conditions may differ. Where two headings read alike, the source gives them in different places."}
{"compound": "C[C@@H](N)c1cc(Cl)ccc1Cn1c(=S)[nH]c(=O)c2[nH]ccc21", "note": "[Mitiperstat]", "values": [{"measurement": "laboratory results, vital signs or electrocardiograms", "setting": "[1]; Japanese and Chinese, 2.5–10 mg once daily for 10 days", "result": "No clinically significant trends or shifts from baseline"}, {"measurement": "time to resolution of rash", "setting": "[1]; all cases of rash", "result": "≤ 1", "unit": "month"}, {"measurement": "day of rash occurrence", "setting": "[1]; the other four participants who experienced rash", "result": 9, "unit": "days"}, {"measurement": "adverse events of rash of moderate intensity (maculopapular rash, CTCAE grade 2)", "setting": "[1]; three Japanese 10 mg, one Chinese 5 mg", "result": "Four"}, {"measurement": "Ae(0–last), cumulative amount excreted in urine", "setting": "[2]; [11]", "result": "2.48 (0.53) mg"}, {"measurement": "fe(0–last), fraction of dose excreted unchanged in urine", "setting": "[2]; [11]", "result": "49.59 (10.62) %"}, {"measurement": "Vd/F", "setting": "[2]; human, plasma, po, 5 mg", "result": 1960, "unit": "L"}, {"measurement": "half-life", "setting": "[2]; human, plasma, po, 5 mg", "result": 55.4, "unit": "h"}, {"measurement": "CL renal", "setting": "[2]; human, urine, po, 5 mg", "result": 200, "unit": "mL/min"}, {"measurement": "Any AE", "setting": "[3]; [12]", "result": "1 (16.7) n (%)"}, {"measurement": "Any AE leading to discontinuation", "setting": "[3]; [12]", "result": "0 (0.0) n (%)"}, {"measurement": "Any SAE", "setting": "[3]; [12]", "result": "0 (0.0) n (%)"}, {"measurement": "Any possibly related AE", "setting": "[3]; [12]", "result": "0 (0.0) n (%)"}, {"measurement": "Death", "setting": "[3]; [12]", "result": "0 (0.0) n (%)"}, {"measurement": "Maculopapular rash", "setting": "[3]; [12]", "result": "0 (0.0) n (%)"}, {"measurement": "Any AE", "setting": "[3]; [13]", "result": "2 (33.3) n (%)"}, {"measurement": "Any AE leading to discontinuation", "setting": "[3]; [13]", "result": "1 (16.7) n (%)"}, {"measurement": "Any SAE", "setting": "[3]; [13]", "result": "0 (0.0) n (%)"}, {"measurement": "Any possibly related AE", "setting": "[3]; [13]", "result": "1 (16.7) n (%)"}, {"measurement": "Death", "setting": "[3]; [13]", "result": "0 (0.0) n (%)"}, {"measurement": "Maculopapular rash", "setting": "[3]; [13]", "result": "1 (16.7) n (%)"}, {"measurement": "Any AE", "setting": "[3]; [14]", "result": "4 (66.7) n (%)"}, {"measurement": "Any AE leading to discontinuation", "setting": "[3]; [14]", "result": "3 (50.0) n (%)"}, {"measurement": "Any SAE", "setting": "[3]; [14]", "result": "0 (0.0) n (%)"}, {"measurement": "Any possibly related AE", "setting": "[3]; [14]", "result": "3 (50.0) n (%)"}, {"measurement": "Death", "setting": "[3]; [14]", "result": "0 (0.0) n (%)"}, {"measurement": "Maculopapular rash", "setting": "[3]; [14]", "result": "3 (50.0) n (%)"}, {"measurement": "Any AE", "setting": "[3]; [15]", "result": "7 (38.9) n (%)"}, {"measurement": "Any AE leading to discontinuation", "setting": "[3]; [15]", "result": "4 (22.2) n (%)"}, {"measurement": "Any SAE", "setting": "[3]; [15]", "result": "0 (0.0) n (%)"}, {"measurement": "Any possibly related AE", "setting": "[3]; [15]", "result": "4 (22.2) n (%)"}, {"measurement": "Death", "setting": "[3]; [15]", "result": "0 (0.0) n (%)"}, {"measurement": "Maculopapular rash", "setting": "[3]; [15]", "result": "4 (22.2) n (%)"}, {"measurement": "day of rash occurrence", "setting": "[3]; Participant receiving 5 mg", "result": 4, "unit": "days"}, {"measurement": "share of drug-related exposure in plasma", "setting": "[4]", "result": "approximately 7%"}, {"measurement": "dose proportionality of AUC and Cmax", "setting": "[5]; MAD study 5–45 mg, last day of dosing", "result": "approximately proportional to dose"}, {"measurement": "time to Cmax", "setting": "[5]; healthy participants", "result": "approximately 1 h"}, {"measurement": "mean CL/F on the last study day", "setting": "[5]; 5 mg", "result": 22.8, "unit": "L/h"}, {"measurement": "mean CL/F on the last study day", "setting": "[5]; 10 mg", "result": 20.6, "unit": "L/h"}, {"measurement": "dose proportionality of exposure (average AUC)", "setting": "[6]", "result": "increased proportionally with mitiperstat dose"}, {"measurement": "Ae(0–last), cumulative amount excreted in urine", "setting": "[7]; [16]", "result": "1.20 (0.29) mg"}, {"measurement": "fe(0–last), fraction of dose excreted unchanged in urine", "setting": "[7]; [16]", "result": "47.94 (11.55) %"}, {"measurement": "Ae(0–last), cumulative amount excreted in urine", "setting": "[7]; [17]", "result": "2.56 (0.72) mg"}, {"measurement": "fe(0–last), fraction of dose excreted unchanged in urine", "setting": "[7]; [17]", "result": "51.14 (14.31) %"}, {"measurement": "Ae(0–last), cumulative amount excreted in urine", "setting": "[7]; [18]", "result": "6.29 (1.77) mg"}, {"measurement": "fe(0–last), fraction of dose excreted unchanged in urine", "setting": "[7]; [18]", "result": "62.94 (17.71) %"}, {"measurement": "dose proportionality of exposure (AUC, Ctrough and Cmax)", "setting": "[7]; Japanese, 2.5–10 mg range", "result": "dose proportional; also recorded: increased proportionally with dose"}, {"measurement": "Vd/F", "setting": "[7]; 2.5 mg", "result": 2300, "unit": "L"}, {"measurement": "half-life", "setting": "[7]; 2.5 mg", "result": 50.2, "unit": "h"}, {"measurement": "Vd/F", "setting": "[7]; 5 mg", "result": 2170, "unit": "L"}, {"measurement": "half-life", "setting": "[7]; 5 mg", "result": 57.8, "unit": "h"}, {"measurement": "Vd/F", "setting": "[7]; 10 mg", "result": 2250, "unit": "L"}, {"measurement": "half-life", "setting": "[7]; 10 mg", "result": 56.4, "unit": "h"}, {"measurement": "CL renal", "setting": "[7]; 2.5 mg", "result": 248, "unit": "mL/min"}, {"measurement": "CL renal", "setting": "[7]; 5 mg", "result": 215, "unit": "mL/min"}, {"measurement": "CL renal", "setting": "[7]; 10 mg", "result": 282, "unit": "mL/min"}, {"measurement": "Any AE", "setting": "[8]", "result": "2 (33.3) n (%)"}, {"measurement": "Any AE leading to discontinuation", "setting": "[8]", "result": "1 (16.7) n (%)"}, {"measurement": "Any SAE", "setting": "[8]", "result": "0 (0.0) n (%)"}, {"measurement": "Any possibly related AE", "setting": "[8]", "result": "2 (33.3) n (%)"}, {"measurement": "Death", "setting": "[8]", "result": "0 (0.0) n (%)"}, {"measurement": "Maculopapular rash", "setting": "[8]", "result": "1 (16.7) n (%)"}, {"measurement": "mean CL/F on the last study day", "setting": "[9]; Japanese and Chinese cohorts receiving 5 mg", "result": 25.3, "unit": "L/h"}, {"measurement": "time to steady state", "setting": "[9]; Japanese and Chinese, once-daily oral dosing", "result": "≤ 10", "unit": "days"}, {"measurement": "time to steady state by visual interpretation", "setting": "[9]; Japanese and Chinese, trough concentrations", "result": "approximately 7 days"}, {"measurement": "renal clearance as share of apparent total clearance", "setting": "[9]; both Japanese and Chinese participants", "result": "approximately 50%"}, {"measurement": "median time to Cmax", "setting": "[9]; day 10, Japanese and Chinese, range of group medians", "result": "1.02 to 2.00", "unit": "h"}, {"measurement": "half-life", "setting": "[9]; human, plasma, po", "result": "50.2 to 57.8", "unit": "h"}, {"measurement": "known stability period of study samples", "setting": "[10]; plasma", "result": 438, "unit": "days"}, {"measurement": "known stability period of study samples", "setting": "[10]; urine", "result": 439, "unit": "days"}]}
